Source: ChEMBL document CHEMBL2021780, “Antineoplastic agents. 548. Synthesis of iodo- and diiodocombstatin phosphate prodrugs” (J Nat Prod, 2012)
In brackets after ≈: the same amount, converted by molar mass. Activity calls are given as the source filed them. The rule behind the calls is not given here.

Key:
Micrococcus luteus = test: Antibacterial activity against Micrococcus luteus assessed per disc; assay type: functional
NCI-H460 = test: Growth inhibition of human NCI-H460 cells after 48 hrs by sulforhodamine B assay; assay type: functional; conditions: NCI-H460, 48 h
Method in brief: (§1)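 NCI sulforhodamine B assay. Cells were seeded in 5% FBS/RPMI-1640 and incubated 24 h. Serial compound dilutions were then added for 48 h. Cells were fixed with trichloroacetic acid, stained with SRB and read by microplate reader. GI50 is the concentration giving 50% reduction in net protein increase, calculated from optical density data.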

Neisseria gonorrhoeae [1] = test: Antibacterial activity against Neisseria gonorrhoeae assessed per disc; assay type: functional
DU-145 = test: Growth inhibition of human DU145 cells after 48 hrs by sulforhodamine B assay; assay type: functional; conditions: DU-145, 48 h; method in brief: as §1
P388 = test: Growth inhibition of mouse P388 cells after 48 hrs by Z1 Beckman/Coulter particle counter analysis; assay type: functional; conditions: P388, 48 h, read-out: ED50 (the source's name)
Method in brief: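 Mouse P388 leukemia cells were incubated 24 h in 10% horse serum/Fisher medium, then exposed 48 h to serial compound dilutions. ED50 was calculated from cell counts on a Coulter Z1 particle counter.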

KM-20L2 = test: Growth inhibition of human KM20L2 cells after 48 hrs by sulforhodamine B assay; assay type: functional; conditions: KM-20L2, 48 h; method in brief: as §1
SF-268 = test: Growth inhibition of human SF268 cells after 48 hrs by sulforhodamine B assay; assay type: functional; conditions: SF-268, 48 h; method in brief: as §1
BXPC-3 = test: Growth inhibition of human BxPC3 cells after 48 hrs by sulforhodamine B assay; assay type: functional; conditions: BXPC-3, 48 h; method in brief: as §1
[2] = Displacement of [3H]colchicine from tubulin at 1 uM after 10 mins
Method in brief: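 [³H]colchicine binding: 1.0 μM tubulin with 5.0 μM [³H]colchicine and compound, incubated 10 min at 37 °C. The tubulin–colchicine complex was separated from unbound label by retention on DEAE-cellulose filters. Result is inhibition of radiolabel binding.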

[3] = Displacement of [3H]colchicine from tubulin at 5 uM after 10 mins
Method in brief: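 Purified tubulin 1.0 μM incubated with 5.0 μM [³H]colchicine and test compound for 10 min at 37 °C. Tubulin–colchicine complex retained on DEAE-cellulose filters to separate it from unbound label. Read-out is the percent inhibition of radiolabel binding.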

HUVEC [4] = test: Antiangiogenic activity in HUVEC assessed as cell growth at 1 ug/ml after 24 hrs by sulforhodamine B assay relative to control; assay type: functional; conditions: Homo sapiens, read-out: Activity
Neisseria gonorrhoeae [5] = test: Antibacterial activity against Neisseria gonorrhoeae ATCC 49226 by broth microdilution method; assay type: functional
Method in brief: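 Broth microdilution followed NCCLS standard methods. Compounds were reconstituted in sterile DMSO and diluted in the appropriate medium immediately before testing. MIC was taken as the lowest concentration giving no visible growth (optically clear). Assays were repeated on separate days.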

[6] = Solubility of the compound in water; assay type: physicochemical; conditions: buffer
Method in brief: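 Solubility expressed as amount dissolving in 1 mL H₂O at 25 °C.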

HUVEC [7] = test: Antiangiogenic activity in HUVEC assessed as reduction of cord length at 0.01 ug/ml after 24 hrs by matrigel assay relative to control; assay type: functional, Homo sapiens; parameters: scale not given: the % may be the effect or the level left
Method in brief: (§2)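 Commercial HUVECs grown in EGM-2 were seeded at 2 × 10⁵ cells/mL onto Matrigel, which had been polymerized 15 min at rt and then 30 min at 37 °C, per NCI DTP protocol. Compound was added and cells were incubated 24 h, then imaged by inverted microscopy. Cord length and junction number were scored against untreated control on a scale from − (none) to +++ (same as control), with ++ = 50% of control.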

HUVEC [8] = test: Antiangiogenic activity in HUVEC assessed as cell growth inhibition after 48 hrs by sulforhodamine B assay; assay type: functional, cell-based; conditions: Homo sapiens
Method in brief: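 HUVECs were grown in EGM-2 medium and tested with the standard SRB growth assay following NCI Developmental Therapeutics Program Matrigel antiangiogenesis protocols. IC50 (concentration causing 50% inhibition) was calculated from plotted data.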

HUVEC [9] = test: Antiangiogenic activity in HUVEC assessed as reduction of number of junctions at 0.01 ug/ml after 24 hrs by matrigel assay relative to control; assay type: functional, Homo sapiens; parameters: scale not given: the % may be the effect or the level left; method in brief: as §2
HUVEC [10] = test: Antiangiogenic activity in HUVEC assessed as cell growth at 0.1 ug/ml after 24 hrs by sulforhodamine B assay relative to control; assay type: functional, Homo sapiens
HUVEC [11] = test: Antiangiogenic activity in HUVEC assessed as cell growth at 0.01 ug/ml after 24 hrs by sulforhodamine B assay relative to control; assay type: functional, Homo sapiens
[12] = Inhibition of purified tubulin assembly after 20 mins
Method in brief: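 Purified tubulin at 10 μM in 0.8 M monosodium glutamate (pH 6.6), 0.4 mM GTP and 4% (v/v) DMSO, with varying compound concentrations. Extent of assembly was measured after 20 min at 30 °C.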

HUVEC [13] = test: Antiangiogenic activity in HUVEC assessed as cell growth at 0.001 ug/ml after 24 hrs by sulforhodamine B assay relative to control; assay type: functional, Homo sapiens
MCF7 = test: Growth inhibition of human MCF7 cells after 48 hrs by sulforhodamine B assay; assay type: functional; conditions: MCF7, 48 h; method in brief: as §1
HUVEC [14] = test: Antiangiogenic activity in HUVEC assessed as reduction of number of junctions at 1 ug/ml after 24 hrs by matrigel assay relative to control; assay type: functional, cell-based; conditions: Homo sapiens; method in brief: as §2
HUVEC [15] = test: Antiangiogenic activity in HUVEC assessed as reduction of number of junctions at 0.1 ug/ml after 24 hrs by matrigel assay relative to control; assay type: functional, cell-based; conditions: Homo sapiens; method in brief: as §2
HUVEC [16] = test: Antiangiogenic activity in HUVEC assessed as reduction of number of junctions at 0.001 ug/ml after 24 hrs by matrigel assay relative to control; assay type: functional; conditions: Homo sapiens; method in brief: as §2
HUVEC [17] = test: Antiangiogenic activity in HUVEC assessed as reduction of cord length at 1 ug/ml after 24 hrs by matrigel assay relative to control; assay type: functional, cell-based; conditions: Homo sapiens; method in brief: as §2
HUVEC [18] = test: Antiangiogenic activity in HUVEC assessed as reduction of cord length at 0.1 ug/ml after 24 hrs by matrigel assay relative to control; assay type: functional, cell-based; conditions: Homo sapiens; method in brief: as §2
HUVEC [19] = test: Antiangiogenic activity in HUVEC assessed as reduction of cord length at 0.001 ug/ml after 24 hrs by matrigel assay relative to control; assay type: functional; conditions: Homo sapiens; method in brief: as §2

Compound `COc1ccc(/C=C\c2cc(OC)c(OC)c(OC)c2)cc1O` [COMBRETASTATIN A4] has an MIC (Micrococcus luteus) of 25 µg, a GI50 (NCI-H460) of 0.0006 µg/mL (≈ 1.9 nM) and an MIC (Neisseria gonorrhoeae [1]) of 25 µg. The GI50 (DU-145) was 0.0008 µg/mL (≈ 2.53 nM), the EC50 (P388) was 0.0003 µg/mL (≈ 0.948 nM) and the GI50 (KM-20L2) was 0.061 µg/mL (≈ 193 nM). The GI50 (SF-268) was less than 0.001 µg/mL, the GI50 (BXPC-3) was 0.39 µg/mL (≈ 1230 nM) and the inhibition [2] was 81%. The inhibition [3] was 95%.

`COc1ccc(/C=C\c2cc(I)c(OC)c(I)c2)cc1OP(=O)([O-])[O-].[Na+].[Na+]` showed a growth at 1 µg/mL (HUVEC [4]) of -7%, an MIC (Neisseria gonorrhoeae [5]) of 32 µg/mL and a GI50 (NCI-H460) of 0.327 µg/mL. The solubility [6] was 2000 µg/mL, the GI50 (DU-145) was 0.242 µg/mL and the EC50 (P388) was 0.03 µg/mL. For the same compound, the Activity (HUVEC [7]) was 75%, the IC50 (HUVEC [8]) was 0.051 µg/mL and the Activity (HUVEC [9]) was 75%. It also gave a GI50 (KM-20L2) greater than 1 µg/mL, an Activity (HUVEC [10]) of -2% and an Activity (HUVEC [11]) greater than 100%. The IC50 [12] was greater than 40 µM, the GI50 (BXPC-3) was greater than 1 µg/mL and the Activity (HUVEC [13]) was greater than 100%. The GI50 (MCF7) was 0.066 µg/mL.

With `COc1ccc(/C=C\c2cc(I)c(OC)c(I)c2)cc1OP(=O)(O)O` the Activity (HUVEC [14]) was “Active”, the Activity (HUVEC [15]) was “Active” and the Activity (HUVEC [16]) was “inactive”. For the same compound, the Activity (HUVEC [17]) was “Active”, the Activity (HUVEC [18]) was “Active” and the Activity (HUVEC [19]) was “inactive”.
